HCT116 bCat-KO: beta-catenin-lacking colon tumor cell growth suppression. 140,000 tested, 1.5% active. AID 818. HCT116 beta-catenin knockout viability, CellTiter-Glo, 60 h; active compounds read low. viability, % at 10 µM;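 active = viability at or under a set limit, the compound median less 4 SD, cut at about 6% in these data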;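 note: 0% = Hyamine 1622 control at 20 µM and 100% = untreated cell control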
Fibroblast inh: blocks proliferation of human lung fibroblasts. LL 47 human lung fibroblast viability, ATP luminescence; active compounds read low. viability, % at 10 µM. 85,000 tested, 1.1% active;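 active = viability at or below 50% in the single dose screen; inactive = viability above 50%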;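 note: compound exposure lasted 72 h before the ATP readout; 100% = median luminescence of untreated cell-only wells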
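Test system: LL 47 human lung fibroblasts / Quantity: 1,150 cells in each well / Medium: IMEM growth medium with 15% fetal bovine serum / Incubation: 72 h compound exposure at 37 °C after overnight plating / Detection: CellTiter-Glo luminescence measuring cellular ATP / Read-out: % viability versus median cells-only luminescence / Benchmarks: cell-only wells, no compound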
PTEN del growth: PTEN-deleted cell growth suppression. 140,000 tested, 1.2% active. HCT116 PTEN-null viability, CellTiter-Glo, 60 h; active compounds read low. AID 827. viability, % at 10 µM;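 active = viability at or below a set limit, 4 SD under the median of all tested compounds, cut at about 3.7% in these data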;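 note: PTEN knockout HCT116 line with beta catenin targeted HCT116 as companion control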
HUVEC inhibit: blocks proliferation of human endothelial cells. HUVEC proliferation, CellTiter-Glo luminescence, 72 h; active compounds read low. viability, % at 10 µM (by protocol). 86,000 tested, 1.1% active. AID 648;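 active = viability at or below 30%; inactive = viability above 30%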;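 note: 100% = median luminescence of DMSO-only cell control wells on each plate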
H69AR inhibit: blocks growth of human H69AR lung tumor cells; H69AR lung tumor viability, ATP luminescence, 72 h; active compounds read low; viability, % at 10 µM; 85,000 tested, 6% active;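 active = viability at or below 40%; inactive = viability above 40%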;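 note: multidrug resistant small cell line overexpressing MRP-1 efflux transporter; 100% = mean luminescence of untreated control wells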
Active calls of the source: *; x = not tested or not shown. The full list was thinned out, with hits kept by preference.

SMILES	HCT116 bCat-KO	Fibroblast inh	PTEN del growth	HUVEC inhibit	H69AR inhibit
CC(Nc1nc(N2CCN(S(C)(=O)=O)CC2)nc2ccccc12)c1ccccc1 (configuration not stated)	76.0	78.7	67.3	13.7*	81.9
Cc1noc(C)c1COc1ccc(C(=O)OC(C)C(=O)Nc2ccc(S(=O)(=O)N3CCOCC3)cc2)cc1 (configuration not stated)	78.6	x	59.3	x	x
Cc1ccc(Nc2nc(N)c([N+](=O)[O-])c(NCc3ccco3)n2)cc1C	37.8	x	38.2	x	x
COc1ccccc1N1CCN(C(=O)c2ccoc2C)CC1	93.3	96.0	91.6	91.5	94.6
COc1ccc(C2c3c(ncn(CCN4CCOCC4)c3=N)Oc3ccc4ccccc4c32)cc1 (configuration not stated)	1.5*	71.3	1.1*	29.0*	1.3*
CCN(c1ccccc1)S(=O)(=O)c1cc(C(=O)Nc2ccc(F)c(F)c2)ccc1F	4.5*	x	3.4*	x	x
Brc1ccc(-c2nnc3ccc(Nc4ccccc4)nn23)cc1	98.1	x	101.7	x	x
CCN(CC)CCNc1ncnc2c1sc1nc(N3CCOCC3)c3c(c12)CC(C)(C)SC3	1.6*	2.6*	1.5*	7.2*	2.6*
N#C/C(=C\c1ccc(-c2ccccc2)o1)C(=O)Nn1cnnc1	106.0	x	94.5	x	x
O=C(c1cccs1)n1nc(-c2ccc(Cl)cc2)nc1NCc1ccco1	44.2	97.8	55.6	95.2	77.1
Cc1ccccc1/C=c1\s/c(=C\C(=O)C(C)(C)C)[nH]c1=O	23.9	69.4	28.0	52.4	18.7*
CCN(CC)c1ccc(NC(=O)c2cccc(C)c2OC)c(C)c1	76.3	89.7	76.0	106.1	82.6
O=C(CCN1C(=O)/C(=C/C=C/c2ccccc2)SC1=S)Nc1nccs1	58.4	x	64.2	x	x
CC(C)OC(=O)c1c(N)n(CCCN2CCOCC2)c2nc3ccccc3nc12	91.0	104.2	94.3	94.6	59.5
CN(C)c1ccc(NC(=O)CSc2nc(N)c(C(=O)Nc3ccc(N(C)C)cc3)s2)cc1	42.0	88.3	46.5	94.1	83.0
CCOc1ccc2nc(C)cc(Nc3ccc4c(c3)OCCO4)c2c1	0.7*	x	0.8*	x	x
CCOc1cc(C2c3c(oc4cc(C)c(Cl)cc4c3=O)C(=O)N2Cc2ccco2)ccc1O (configuration not stated)	49.0	53.0	33.9	41.0	3.1*
Cc1cccc(Cn2nnc3c2C(=O)c2ccccc2C3=O)c1	4.5*	69.9	3.0*	3.4*	13.5*
CCN(CC)C(=S)SCC(=O)c1ccc(Br)cc1	56.0	x	60.4	x	x
COc1ccc(-n2nnnc2S(=O)(=O)CC(=O)N2CCCCC2)cc1	1.7*	33.1*	1.3*	69.1	2.0*
CCOC(=O)Cc1csc(NS(=O)(=O)c2ccc(Cl)cc2)n1	93.1	x	100.6	x	x
O=C(COc1cccc(Cl)c1)Nc1ccc2c(c1)CCC2	94.5	x	95.9	x	x
Nc1ccc2nc(-c3cc(Cl)c(N)c(Cl)c3)[nH]c2c1	35.6	81.3	35.5	64.7	34.9*
CCc1cc2c(Sc3nc4ccccc4s3)ncnc2s1	4.4*	x	3.7*	x	x
CCCOc1ccc2ccccc2c1/C=N/n1c(C)nnc1-n1nc(C)cc1C	22.6	55.1	22.4	54.5	24.1*
SMILES	HCT116 bCat-KO	Fibroblast inh	PTEN del growth	HUVEC inhibit	H69AR inhibit
COC(=O)c1ccccc1NC(=O)C1CC(=O)N(c2ccc(C)c(C)c2)C1 (configuration not stated)	102.5	101.7	98.2	95.5	32.0*
Cc1ccc2nc(C)cc(Nc3ccc4c(c3)OCCO4)c2c1	9.9	x	12.2	x	x
CCn1c(=O)cc(C(=O)OC)sc1=Nc1ccc(F)c(F)c1	2.2*	15.6*	2.0*	56.5	0.7*
COc1ccc(OCc2nnc3n2N=C(c2ccc(OC)cc2)CS3)cc1	59.3	83.9	47.3	74.2	30.1*
CCOC(=O)c1ccc2c(c1)C(=O)N(C1CCCCC1)C2=O	101.4	100.5	106.3	107.0	94.2
CCOC(=O)c1c(NC(=O)c2ccc(-n3cnnn3)cc2)sc2c1CCCC2	3.4*	x	4.6	36.3	2.1*
CCCCn1c(CNC(=O)CCC)nc2ccccc21	90.1	106.6	84.0	101.6	102.9
O=C(c1cc(-c2cccnc2)nc2ccc(Br)cc12)N1CCN(c2ncccn2)CC1	51.3	80.1	51.8	51.0	5.3*
Cc1cccc(C)c1Nc1nnc(SCC(=O)c2ccc3c(c2)NC(=O)CO3)s1	75.6	x	88.9	x	x
CC(C)(C)OC(=O)N1CCC(c2cc(=O)n3[nH]c(-c4ccc(Cl)cc4)cc3n2)CC1	24.8	75.8	21.9	73.0	10.9*
CC(C)c1nnc(NC(=O)c2c(O)c3cccc4c3n(c2=O)CCC4)s1	42.4	66.9	33.7	109.1	33.7*
Clc1ccc(-n2nnnc2-c2ccccc2)cc1Cl	89.8	98.4	85.5	92.1	98.4
CN1CC(c2ccccc2)C2(SC(=S)N(Cc3ccco3)C2=O)C12C(=O)Nc1ccccc12 (configuration not stated)	60.5	92.6	69.2	49.6	1.6*
O=C(Nc1sc2c(c1C(=O)NC1CC1)CCCCCC2)c1ccco1	93.4	98.8	96.5	92.5	30.1*
O=C(Nc1nc2ccccc2s1)c1ccc(N2CCCCC2)c([N+](=O)[O-])c1	57.0	x	52.4	x	x
CC1CCCN(CCOCCOc2ccc(Br)cc2Cl)C1 (configuration not stated)	53.6	x	54.0	x	x
C(=C\c1ccccc1)/CN1CCN(C(c2ccccc2)c2ccccc2)CC1	55.9	95.8	62.9	89.0	23.0*
COc1ccc(S(=O)(=O)Nc2ccc(O)c3ccccc23)cc1	1.5*	92.8	2.3*	2.3*	1.8*
Cc1cc(SCC(=O)N(C)CC(=O)Nc2ccc(F)cc2)nc2ccccc12	91.1	x	88.3	x	x
CC(/C=C/c1ccc2c(c1)OCO2)=N/NC(=O)C1COc2ccccc2O1 (configuration not stated)	86.7	x	81.2	x	x
O=C(CCN1CCc2ccccc2C(c2ccccc2)C1)c1ccc2c(c1)OCCO2 (configuration not stated)	71.2	90.8	42.3	86.1	1.6*
COCC(=O)Nc1cc(C)c2c(=O)oc3ccccc3c2n1	x	96.0	x	87.6	84.2
COc1ccc(-c2n[nH]c(C(F)(F)F)c2-c2cc3ccccc3o2)c(O)c1	13.2	78.9	12.7	12.5*	10.7*
COc1ccc(C(=O)N(Cc2ccco2)Cc2cc3cc(C)ccc3[nH]c2=O)cc1OC	x	100.8	x	101.6	41.4
O=C(c1cccs1)N1CCN(Cc2cccc([N+](=O)[O-])c2)CC1	89.5	x	96.7	x	x
O=c1c2ccc([N+](=O)[O-])c3cccc(c32)c2nc3ccccc3n12	11.8	x	5.0	x	x
CCC(=O)OCCCCCCOc1ccc(C(=O)O)cc1	82.2	x	89.8	x	x
CCCc1ccc(Oc2cn[nH]c2-c2ccc(O)cc2O)cc1	64.5	90.9	63.1	60.9	29.5*
